Test results taken from ChEMBL document CHEMBL1151702, “Using an aryl phenanthroimidazole moiety as a conjugated flexible intercalator to improve the hybridization efficiency of a triplex-forming oligonucleotide” (Bioorg Med Chem, 2008).

Assays:
Format in all cases: nucleic-acid assay
Nucleic Acid [1] = assay: Binding affinity to synthetic double stranded DNA D4 at 1.5 uM at pH 6.0 by thermal denaturation study
Method in brief: (§1)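 Parallel triplex melting: target duplex assembled from strands at 1.0 µM each, TFO third strand added at 1.5 µM. Buffer 20 mM sodium cacodylate, 100 mM NaCl, 10 mM MgCl₂, at the pH of the line. Samples heated to 80 °C for 5 min, cooled to 5 °C and held 30 min. Absorbance read at 260 nm while heating at 1.0 °C/min; Tm taken as the first-derivative maximum.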

Nucleic Acid [2] = assay: Binding affinity to synthetic oligonucleotide ON19 at 1.0 uM at pH 6.0 by thermal denaturation study
Method in brief: (§2)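 Duplex melting: complementary strands at 1.0 µM each in 20 mM sodium cacodylate, 100 mM NaCl, 10 mM MgCl₂, at the pH of the line. Annealed at 80 °C for 5 min, then cooled to 5 °C and held 30 min. UV absorbance read at 260 nm with heating at 1.0 °C/min; Tm is the maximum of the first-derivative curve.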

Nucleic Acid [3] = assay: Binding affinity to synthetic oligonucleotide ON19 at 1.0 uM at pH 7.2 by thermal denaturation study; method in brief: as §2
Nucleic Acid [4] = assay: Binding affinity to synthetic oligonucleotide ON18 at 1.0 uM at pH 6.0 by thermal denaturation study; method in brief: as §2
Nucleic Acid [5] = assay: Binding affinity to synthetic oligonucleotide ON20 at 1.0 uM at pH 7.0 by thermal denaturation study
Method in brief: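 DNA/RNA antiparallel duplex: each strand at 1.0 µM in 10 mM sodium phosphate, 140 mM NaCl, 1 mM EDTA, pH 7.0. Heated to 80 °C for 5 min, cooled to 5 °C and held 30 min. Absorbance followed at 260 nm during a 1.0 °C/min temperature ramp; Tm is the first-derivative maximum.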

Nucleic Acid [6] = assay: Binding affinity to synthetic double stranded DNA D1 at 1.5 uM at pH 5.0 by thermal denaturation study; method in brief: as §1
Nucleic Acid [7] = assay: Binding affinity to synthetic double stranded DNA D3 at 1.5 uM at pH 6.0 by thermal denaturation study; method in brief: as §1
Nucleic Acid [8] = assay: Binding affinity to synthetic double stranded DNA D1 at 1.5 uM at pH 6.0 by thermal denaturation study; method in brief: as §1
Nucleic Acid [9] = assay: Binding affinity to synthetic double stranded DNA D2 at 1.5 uM at pH 6.0 by thermal denaturation study; method in brief: as §1
Nucleic Acid [10] = assay: Binding affinity to synthetic double stranded DNA D1 at 1.5 uM at pH 7.2 by thermal denaturation study; method in brief: as §1

Tm (Nucleic Acid [1])	Tm (Nucleic Acid [2])	Tm (Nucleic Acid [3])	Tm (Nucleic Acid [4])	Tm (Nucleic Acid [5])	Tm (Nucleic Acid [6])	Tm (Nucleic Acid [7])	Tm (Nucleic Acid [8])	Tm (Nucleic Acid [9])	Tm (Nucleic Acid [10])	Structure (SMILES)
31.5 °C	50.5 °C	50.5 °C	31.5 °C	53 °C	59.5 °C	29.5 °C	46.5 °C	23 °C	26 °C	Cc1cn([C@H]2C[C@H](OP(=O)(O)OC[C@H]3O[C@@H](n4ccc(N)nc4=O)C[C@@H]3OP(=O)(O)OC[C@H]3O[C@@H](n4cc(C)c(=O)[nH]c4=O)C[C@@H]3OP(=O)(O)OC[C@H]3O[C@@H](n4cc(C)c(=O)[nH]c4=O)C[C@@H]3OP(=O)(O)OC[C@H]3O[C@@H](n4cc(C)c(=O)[nH]c4=O)C[C@@H]3O[PH](O)(O)OC[C@H]3O[C@@H](n4cc(C)c(=O)[nH]c4=O)C[C@@H]3OP(=O)(O)OC[C@H]3O[C@@H](n4cc(C)c(=O)[nH]c4=O)C[C@@H]3OP(=O)(O)OC[C@H]3O[C@@H](n4cc(C)c(=O)[nH]c4=O)C[C@@H]3O)[C@@H](COC[C@H](CCOc3ccc(-c4nc5c6ccccc6c6ccccc6c5[nH]4)cc3)OP(=O)(O)O[C@H]3C[C@H](n4cc(C)c(=O)[nH]c4=O)O[C@@H]3COP(=O)(O)O[C@H]3C[C@H](n4cc(C)c(=O)[nH]c4=O)O[C@@H]3COP(=O)(O)O[C@H]3C[C@H](n4ccc(N)nc4=O)O[C@@H]3COP(=O)(O)O[C@H]3C[C@H](n4ccc(N)nc4=O)O[C@@H]3COP(=O)(O)O[C@H]3C[C@H](n4ccc(N)nc4=O)O[C@@H]3COP(=O)(O)O[C@H]3C[C@H](n4ccc(N)nc4=O)O[C@@H]3CO)O2)c(=O)[nH]c1=O
< 5 °C	49.5 °C	49.5 °C	19 °C	52 °C	55 °C	< 5 °C	28 °C	< 5 °C	< 5 °C	Cc1cn([C@H]2C[C@H](OP(=O)(O)OC[C@H]3O[C@@H](n4cc(C)c(=O)[nH]c4=O)C[C@@H]3OP(=O)(O)OC[C@H]3O[C@@H](n4cc(C)c(=O)[nH]c4=O)C[C@@H]3OP(=O)(O)OC[C@H]3O[C@@H](n4ccc(N)nc4=O)C[C@@H]3OP(=O)(O)OC[C@H]3O[C@@H](n4cc(C)c(=O)[nH]c4=O)C[C@@H]3OP(=O)(O)OC[C@H]3O[C@@H](n4cc(C)c(=O)[nH]c4=O)C[C@@H]3OP(=O)(O)OC[C@H]3O[C@@H](n4cc(C)c(=O)[nH]c4=O)C[C@@H]3O[PH](O)(O)OC[C@H]3O[C@@H](n4cc(C)c(=O)[nH]c4=O)C[C@@H]3OP(=O)(O)OC[C@H]3O[C@@H](n4cc(C)c(=O)[nH]c4=O)C[C@@H]3OP(=O)(O)OC[C@H]3O[C@@H](n4cc(C)c(=O)[nH]c4=O)C[C@@H]3O)[C@@H](COP(=O)(O)O[C@H]3C[C@H](n4ccc(N)nc4=O)O[C@@H]3COP(=O)(O)O[C@H]3C[C@H](n4ccc(N)nc4=O)O[C@@H]3COP(=O)(O)O[C@H]3C[C@H](n4ccc(N)nc4=O)O[C@@H]3COP(=O)(O)O[C@H]3C[C@H](n4ccc(N)nc4=O)O[C@@H]3CO)O2)c(=O)[nH]c1=O
25.5 °C	46.5 °C	46 °C	21.5 °C	49.5 °C	55 °C	21 °C	40.5 °C	16.5 °C	18.5 °C	Cc1cn([C@H]2C[C@H](OP(=O)(O)OC[C@H]3O[C@@H](n4ccc(N)nc4=O)C[C@@H]3OP(=O)(O)OC[C@H]3O[C@@H](n4cc(C)c(=O)[nH]c4=O)C[C@@H]3OP(=O)(O)OC[C@H]3O[C@@H](n4cc(C)c(=O)[nH]c4=O)C[C@@H]3OP(=O)(O)OC[C@H]3O[C@@H](n4cc(C)c(=O)[nH]c4=O)C[C@@H]3O[PH](O)(O)OC[C@H]3O[C@@H](n4cc(C)c(=O)[nH]c4=O)C[C@@H]3OP(=O)(O)OC[C@H]3O[C@@H](n4cc(C)c(=O)[nH]c4=O)C[C@@H]3OP(=O)(O)OC[C@H]3O[C@@H](n4cc(C)c(=O)[nH]c4=O)C[C@@H]3O)[C@@H](COC[C@H](CCOc3ccc(-c4nc5c6ccccc6c6ccccc6c5[nH]4)c4ccccc34)OP(=O)(O)O[C@H]3C[C@H](n4cc(C)c(=O)[nH]c4=O)O[C@@H]3COP(=O)(O)O[C@H]3C[C@H](n4cc(C)c(=O)[nH]c4=O)O[C@@H]3COP(=O)(O)O[C@H]3C[C@H](n4ccc(N)nc4=O)O[C@@H]3COP(=O)(O)O[C@H]3C[C@H](n4ccc(N)nc4=O)O[C@@H]3COP(=O)(O)O[C@H]3C[C@H](n4ccc(N)nc4=O)O[C@@H]3COP(=O)(O)O[C@H]3C[C@H](n4ccc(N)nc4=O)O[C@@H]3CO)O2)c(=O)[nH]c1=O
28.5 °C	46.5 °C	45.5 °C	33.5 °C		59 °C	34.5 °C	45.5 °C	27 °C	28 °C	Cc1cn([C@H]2C[C@H](OP(=O)(O)OC[C@H]3O[C@@H](n4ccc(N)nc4=O)C[C@@H]3OP(=O)(O)OC[C@H]3O[C@@H](n4cc(C)c(=O)[nH]c4=O)C[C@@H]3OP(=O)(O)OC[C@H]3O[C@@H](n4cc(C)c(=O)[nH]c4=O)C[C@@H]3OP(=O)(O)OC[C@H]3O[C@@H](n4cc(C)c(=O)[nH]c4=O)C[C@@H]3O[PH](O)(O)OC[C@H]3O[C@@H](n4cc(C)c(=O)[nH]c4=O)C[C@@H]3OP(=O)(O)OC[C@H]3O[C@@H](n4cc(C)c(=O)[nH]c4=O)C[C@@H]3OP(=O)(O)OC[C@H]3O[C@@H](n4cc(C)c(=O)[nH]c4=O)C[C@@H]3O)[C@@H](COC[C@H](COCc3ccc(C#Cc4ccc5ccc6cccc7ccc4c5c67)cc3)OP(=O)(O)O[C@H]3C[C@H](n4cc(C)c(=O)[nH]c4=O)O[C@@H]3COP(=O)(O)O[C@H]3C[C@H](n4cc(C)c(=O)[nH]c4=O)O[C@@H]3COP(=O)(O)O[C@H]3C[C@H](n4ccc(N)nc4=O)O[C@@H]3COP(=O)(O)O[C@H]3C[C@H](n4ccc(N)nc4=O)O[C@@H]3COP(=O)(O)O[C@H]3C[C@H](n4ccc(N)nc4=O)O[C@@H]3COP(=O)(O)O[C@H]3C[C@H](n4ccc(N)nc4=O)O[C@@H]3CO)O2)c(=O)[nH]c1=O
